From ChEMBL document CHEMBL1139032, “Design and modular parallel synthesis of a MCR derived alpha-helix mimetic protein-protein interaction inhibitor scaffold” (Bioorg Med Chem Lett, 2006)
Calls of active or inactive are those of the source. The rule behind the calls is not given here.

Experiments:
[1] = molecular target: Bcl-2-like protein 1 (Homo sapiens) (UniProt Q07817); assay: Inhibition of BclXL by FP assay
Outline: (§1)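 Run in 20 mM potassium phosphate pH 7.4 with 1 mM EDTA, 50 mM NaCl and 0.05% Pluronic F-68, at 10% final DMSO. Polarization read at ex 485/em 535 nm after 2 h at room temperature.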

Bcl-2-like protein 2 = molecular target: T1, Bcl-2-like protein 2 (Homo sapiens, UniProt Q92843); assay: Inhibition of Bclw by FP assay; outline: as §1
T1 sequence (Q92843 whole entry): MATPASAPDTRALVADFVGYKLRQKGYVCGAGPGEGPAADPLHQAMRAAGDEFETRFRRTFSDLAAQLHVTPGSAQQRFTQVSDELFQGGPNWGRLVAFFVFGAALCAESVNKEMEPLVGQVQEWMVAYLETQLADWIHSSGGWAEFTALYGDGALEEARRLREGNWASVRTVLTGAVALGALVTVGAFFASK

[2] = molecular target: Apoptosis regulator Bcl-2 (Homo sapiens) (UniProt P10415); assay: Inhibition of Bcl2 by FP assay; outline: as §1
Chain of Apoptosis regulator Bcl-2 (Homo sapiens) (P10415 whole entry): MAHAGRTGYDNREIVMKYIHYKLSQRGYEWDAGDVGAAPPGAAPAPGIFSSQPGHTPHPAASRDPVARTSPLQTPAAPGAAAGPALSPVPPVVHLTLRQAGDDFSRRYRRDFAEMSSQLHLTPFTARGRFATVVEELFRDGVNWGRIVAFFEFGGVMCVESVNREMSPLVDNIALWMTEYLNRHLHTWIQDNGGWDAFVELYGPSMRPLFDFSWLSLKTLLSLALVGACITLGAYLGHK

HL-60 = assay: Antiproliferative activity against HL60 cells by WST-1 assay; conditions: Homo sapiens

Chain of Bcl-2-like protein 1 (Homo sapiens) (Q07817 whole entry): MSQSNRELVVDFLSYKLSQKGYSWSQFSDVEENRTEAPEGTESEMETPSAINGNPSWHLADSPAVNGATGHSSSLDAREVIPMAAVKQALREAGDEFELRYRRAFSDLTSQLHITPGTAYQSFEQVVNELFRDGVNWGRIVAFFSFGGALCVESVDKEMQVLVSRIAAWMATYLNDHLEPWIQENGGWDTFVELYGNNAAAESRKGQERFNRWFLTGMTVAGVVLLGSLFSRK

Activity [1] | IC50 (Bcl-2-like protein 2) | Activity [2] | GI50 (HL-60) | SMILES
inactive | 8.09 µM | inactive | 9.43 µM | CCCCc1c(-c2ccccc2Oc2ccccc2)ncn1CCc1ccccc1OC
inactive | 26.9 µM | inactive | 13 µM | CCCCc1c(-c2ccccc2OC)ncn1Cc1cccc(-c2ccccc2)c1
inactive | 14 µM | inactive | 12.5 µM | CCCc1c(-c2ccccc2Oc2ccccc2)ncn1Cc1ccccc1OC
